Data from ChEMBL document CHEMBL1759958, “Disassembly of preformed amyloid beta fibrils by small organofluorine molecules” (Bioorg Med Chem Lett, 2011).
The source made the active and inactive calls. The rule behind the calls is not given here.

How the values were obtained:
[1] = Induction of disassembly of preformed amyloid beta (1 to 40) fibrils assessed as decrease in fibril amount at 10:1 compound to amyloid beta ratio by thioflavin T fluorescence method
In short: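 Aβ1-40 fibrils were grown at 100 μM final in 10 mM HEPES/100 mM NaCl, pH 7.4, at 37°C with 77 rpm shaking until THT saturation. Compound was added from 0.15 M DMSO stock, vortexed and re-incubated under the same conditions, then sampled periodically into 5 μM ThT (glycine-NaOH, pH 8.5). Read at ex 430/em 484 nm, ThT background subtracted, normalized to Aβ-only control; 3–4 parallel runs, mean ± SD.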

[2] = Induction of disassembly of preformed amyloid beta (1 to 40) fibrils assessed as disaggregated fibrils at 10:1 compound to amyloid beta ratio for 4 days by fourier-transform infrared spectroscopy
In short: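 Preformed Aβ1-40 fibrils (100 μM, HEPES pH 7.4, grown at 37°C with 77 rpm shaking to THT saturation) were exposed to compound added from DMSO stock and re-incubated at 37°C with shaking. For FTIR, 20 μl aliquots were lyophilized and mixed with 0.2 g solid KBr.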

[3] = Induction of disassembly of preformed amyloid beta (1 to 40) fibrils assessed as disaggregated fibrils at 10:1 compound to amyloid beta ratio for 4 days by atomic force microscopy
In short: (§1)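 Synthetic Aβ1-40 dissolved in 100 mM NaOH, diluted to 100 μM in 10 mM HEPES (100 mM NaCl, 0.02% NaN3, pH 7.4), grown at 37°C with shaking (77 rpm) until ThT saturation. Compound added from 0.15 M DMSO stock at 10:1 molar ratio, vortexed 30 s, re-incubated 37°C shaking. Aliquots of 2-5 μL spotted on fresh mica for 30-60 s, water-rinsed, air-dried. Imaged by non-contact AFM.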

[4] = Induction of disassembly of preformed amyloid beta (1 to 40) fibrils assessed as disaggregated fibrils at 10:1 compound to amyloid beta ratio by atomic force microscopy; settings: TDE = time-dependent effect; in short: as §1
[5] = Induction of disassembly of preformed amyloid beta (1 to 40) fibrils assessed as disaggregated fibrils at 10:1 compound to amyloid beta ratio for 6 days by atomic force microscopy; in short: as §1
[6] = Induction of disassembly of preformed amyloid beta (1 to 40) fibrils assessed as disaggregated fibrils at 10:1 compound to amyloid beta ratio for 1 day by atomic force microscopy; in short: as §1

Row | Structure (SMILES) | Activity [1] | Activity [2] | further results
1 | CCOC(=O)[C@@](O)(c1c[nH]c2ccc(Br)cc12)C(F)(F)F | Active | Active | –
2 | CCOC(=O)C(O)(c1c[nH]c2ccc(Br)cc12)C(F)(F)F (racemic) | Active | Active | –
3 | CCOC(=O)C(O)(c1c[nH]c2ccc(Cl)cc12)C(F)(F)F (racemic) | Active | Active | –
4 | CCOC(=O)C(O)(c1c(C)[nH]c2ccc(C(=O)OC)cc12)C(F)(F)F (racemic) | Active | Active | –
5 | COc1ccc2[nH]cc(CCNC(C)=O)c2c1 | Active | Active | –
6 | CCOC(=O)C(O)(c1c(C)[nH]c2ccc(C)cc12)C(F)(F)F (racemic) | Active | – | –
7 | CCOC(=O)[C@@](O)(c1c[nH]c2ccc(I)cc12)C(F)(F)F | Active | Active | Activity [3]: Active
8 | CCOC(=O)C(O)(c1c[nH]c2ccccc12)C(F)(F)F (racemic) | Active | – | –
9 | CCOC(=O)C(O)(c1c(C)[nH]c2ccc(OC)cc12)C(F)(F)F (racemic) | Active | – | –
10 | CCOC(=O)C(O)(c1c(C)n(C)c2ccccc12)C(F)(F)F (racemic) | Active | – | –
11 | CCOC(=O)[C@](O)(c1c[nH]c2ccc(Br)cc12)C(F)(F)F | Active | Active | –
12 | CCOC(=O)[C@@](O)(c1c[nH]c2ccc(Cl)cc12)C(F)(F)F | Active | Active | Activity [3]: Active
13 | CCOC(=O)C(O)(c1c[nH]c2ccc(C)cc12)C(F)(F)F (racemic) | Active | – | –
14 | CCOC(=O)C(O)(c1c[nH]c2ccc(I)cc12)C(F)(F)F (racemic) | Active | – | –
15 | CCOC(=O)[C@](O)(c1c[nH]c2ccc(Cl)cc12)C(F)(F)F | Active | Active | –
16 | CCOC(=O)[C@](O)(c1c[nH]c2ccc(I)cc12)C(F)(F)F | Active | Active | Activity [4]: tde; Activity [3]: Active; Activity [5]: Active; Activity [6]: Active
